# In PubChem BioAssay AID652139 (Broad Institute, 2013):
# Inconclusive results are not listed. Calls of active or inactive are those of the source. How the calls were made is not given here.
# Tests used:
# Test in all cases: cytotoxicity across cancer and normal cell panel, profiling panel, mechanism study for HRAS target identification project, CellTiter-Glo ATP luminescence, multiple timepoints (AID 652139)
# Conditions in all cases: Cancer/normal cell panel viability
# HT-29 = test system: HT-29
# In short: (§1)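 Test system: human tumour lines plus mouse C2C12 and HUVEC; Timing: overnight preculture, multiple exposures incl. 24, 48 h, all 37 °C; Plate: separate assay plate for each exposure timepoint; Technique: CellTiter-Glo luminescence measuring cellular ATP.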
# HeLA = test system: HeLA
# In short: as §1
# LOX-IMVI = test system: LOX-IMVI
# In short: as §1
# SNB-19 = test system: SNB-19
# In short: as §1
# U-251 = test system: U-251
# In short: as §1
# C2C12 = test system: C2C12
# In short: as §1
# CCRF-CEM = test system: CCRF-CEM
# In short: as §1
# HUVEC = test system: HUVEC
# In short: as §1
# SNB-75 = test system: SNB-75
# In short: as §1
# SR = test system: SR
# In short: as §1
SMILES,AC50 (HT-29),AC50 (HeLA),outcome (LOX-IMVI),outcome (SNB-19),outcome (U-251),outcome (C2C12),outcome (CCRF-CEM),outcome (HT-29),outcome (HUVEC),outcome (HeLA),outcome (SNB-75),outcome (SR),AC50 (C2C12) [nM],AC50 (CCRF-CEM) [nM],AC50 (LOX-IMVI) [nM],AC50 (SNB-19) [nM],AC50 (SNB-75) [nM],AC50 (SR) [nM],AC50 (U-251),AC50 (HUVEC) [nM]
CCC(=O)N(c1ccc(OC)c(Cl)c1)C(C(=O)NCCc1ccccc1)c1cccs1 (centres undefined),> 70000 nM (inactive),> 70000 nM (inactive),inactive,inactive,inactive,,,,,,,,,,,,,,,
Cc1onc(C(=O)N2CCN(C(c3ccncc3)c3ccncc3)CC2)c1[N+](=O)[O-],,,inactive,inactive,inactive,inactive,inactive,inactive,inactive,inactive,inactive,inactive,,,,,,,,
C#CCCCC(=O)NCCOCCOCCOc1ccc(N(C(=O)CCl)C(C(=O)NCCc2ccccc2)c2cccs2)cc1Cl (centres undefined),2860 nM,4490 nM,,,,,,,,,,,5420,1340,421,4450,3560,885,6810 nM,
COC(=O)c1ccc([C@@H]2c3[nH]c4ccccc4c3C[C@@H](C(=O)OC)N2C(=O)CCl)cc1,177 nM,573 nM,,,,,,,,,,,101,82.8,31,,355,32.9,1060 nM,
CC(C)(C)OC(=O)NCCOCCOCCOc1ccc(N(C(=O)CCl)C(C(=O)NCCc2ccccc2)c2cccs2)cc1Cl (centres undefined),457 nM,650 nM,,,,,,,,,,,442,140,83.4,1720,686,95.1,1350 nM,13700
COc1ccc(N(C(=O)CCl)C(C(=O)NCCc2ccccc2)c2cccs2)cc1Cl (centres undefined),162 nM,547 nM,,,,,,,,,,,842,119,40.5,1170,286,61.8,896 nM,8940
Cc1onc(C(=O)N2CCN(C(c3ccc(Cl)cc3)c3ccc(Cl)cc3)CC2)c1[N+](=O)[O-],963 nM,,,,,,,,inactive,,,,,207,103,,687,142,> 70000 nM (inactive),
